Laboratory results as given in ChEMBL document CHEMBL5058577, “EUbOPEN Chemogenomics Library 2 (Multiplex)” (2022).

Tested on: Fibroblast
Experiment: Multiplex assay against human fibroblast
Assay type: toxicity, cell-based
In short: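 Values for tubulin, mitochondrial-mass and membrane-permeability phenotypes are per cents of cells with healthy nuclei. These cells were identified by CellPathfinder machine-learning gating of live cells that had been stained at seeding with Hoechst33342, BioTracker Green Microtubule Cytoskeleton Dye, MitoTracker Red and Annexin V Alexa Fluor 680 and imaged on a CQ1 microscope at 37°C and 5% CO2 after compound addition. The gating first set Hoechst high-intensity objects apart from normal cells, then split normal cells into healthy, pyknosed or fragmented nuclei, and pyknosed cells into mitotic or apoptotic.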

[1] = 12 h, 1 µM, compound concentration 1 uM, replicate 1
[2] = 12 h, 1 µM, compound concentration 1 uM, replicate 2
[3] = 12 h, 10 µM, compound concentration 10 uM, replicate 1
[4] = 12 h, 10 µM, compound concentration 10 uM, replicate 2
[5] = 24 h, 1 µM, compound concentration 1 uM, replicate 1
[6] = 24 h, 1 µM, compound concentration 1 uM, replicate 2
[7] = 24 h, 10 µM, compound concentration 10 uM, replicate 1
[8] = 24 h, 10 µM, compound concentration 10 uM, replicate 2
[9] = 48 h, 1 µM, compound concentration 1 uM, replicate 1
[10] = 48 h, 1 µM, compound concentration 1 uM, replicate 2
[11] = 48 h, 10 µM, compound concentration 10 uM, replicate 1
[12] = 48 h, 10 µM, compound concentration 10 uM, replicate 2

In the case of `C[C@H](NC(=O)c1c(C(F)F)nn(C)c1Oc1cccc(C(F)(F)F)c1)c1ccc(C(=O)O)cc1` [PALUPIPRANT], the “Population Apoptotic (%)” value [1] is reported as 26%, the “Population Fragmented Nuclei (%)” value [1] is reported as 29% and the “Population Healthy Nuclei (%)” value [1] is reported as 57%. The “Population Hoechst High Intensity Objects (%)” value [1] was 5%, the “Population Membrane Permeable-Phenotype (%)” value [1] was 0% and the “Population Mitochondria Different-Phenotype (%)” value [1] was 4%. For the same compound, the “Population Mitotic Cells (%)” value [1] was 73%, the “Population Normal (%)” value [1] was 94% and the “Population Pyknosed Nuclei (%)” value [1] was 12%. The “Population Tubulin-Different-Phenotype (%)” value [1] was 23%, the “Total Cell Count” value [1] was 187 and the “Population Apoptotic (%)” value [2] was 24%. The “Population Fragmented Nuclei (%)” value [2] was 23%, the “Population Healthy Nuclei (%)” value [2] was 52% and the “Population Hoechst High Intensity Objects (%)” value [2] was 6%. The “Population Membrane Permeable-Phenotype (%)” value [2] was 11%, the “Population Mitochondria Different-Phenotype (%)” value [2] was 6% and the “Population Mitotic Cells (%)” value [2] was 75%. The “Population Normal (%)” value [2] was 93%, the “Population Pyknosed Nuclei (%)” value [2] was 23% and the “Population Tubulin-Different-Phenotype (%)” value [2] was 55%. For the same compound, the “Total Cell Count” value [2] was 148, the “Population Apoptotic (%)” value [3] was 45% and the “Population Fragmented Nuclei (%)” value [3] was 13%. For the same compound, the “Population Healthy Nuclei (%)” value [3] was 70%, the “Population Hoechst High Intensity Objects (%)” value [3] was 2% and the “Population Membrane Permeable-Phenotype (%)” value [3] was 2%. For the same compound, the “Population Mitochondria Different-Phenotype (%)” value [3] was 6%, the “Population Mitotic Cells (%)” value [3] was 55% and the “Population Normal (%)” value [3] was 97%. For the same compound, the “Population Pyknosed Nuclei (%)” value [3] was 16%, the “Population Tubulin-Different-Phenotype (%)” value [3] was 45% and the “Total Cell Count” value [3] was 126. The “Population Apoptotic (%)” value [4] was 35%, the “Population Fragmented Nuclei (%)” value [4] was 42% and the “Population Healthy Nuclei (%)” value [4] was 35%. For the same compound, the “Population Hoechst High Intensity Objects (%)” value [4] was 14%, the “Population Membrane Permeable-Phenotype (%)” value [4] was 13% and the “Population Mitochondria Different-Phenotype (%)” value [4] was 13%. For the same compound, the “Population Mitotic Cells (%)” value [4] was 64%, the “Population Normal (%)” value [4] was 85% and the “Population Pyknosed Nuclei (%)” value [4] was 22%. For the same compound, the “Population Tubulin-Different-Phenotype (%)” value [4] was 60%, the “Total Cell Count” value [4] was 149 and the “Population Apoptotic (%)” value [5] was 40%. For the same compound, the “Population Fragmented Nuclei (%)” value [5] was 32%, the “Population Healthy Nuclei (%)” value [5] was 58% and the “Population Hoechst High Intensity Objects (%)” value [5] was 5%. The “Population Membrane Permeable-Phenotype (%)” value [5] was 1%, the “Population Mitochondria Different-Phenotype (%)” value [5] was 4% and the “Population Mitotic Cells (%)” value [5] was 60%. For the same compound, the “Population Normal (%)” value [5] was 94%, the “Population Pyknosed Nuclei (%)” value [5] was 8% and the “Population Tubulin-Different-Phenotype (%)” value [5] was 15%. The “Total Cell Count” value [5] was 178, the “Population Apoptotic (%)” value [6] was 42% and the “Population Fragmented Nuclei (%)” value [6] was 26%. For the same compound, the “Population Healthy Nuclei (%)” value [6] was 53%, the “Population Hoechst High Intensity Objects (%)” value [6] was 7% and the “Population Membrane Permeable-Phenotype (%)” value [6] was 8%. For the same compound, the “Population Mitochondria Different-Phenotype (%)” value [6] was 5%, the “Population Mitotic Cells (%)” value [6] was 57% and the “Population Normal (%)” value [6] was 92%. The “Population Pyknosed Nuclei (%)” value [6] was 20%, the “Population Tubulin-Different-Phenotype (%)” value [6] was 51% and the “Total Cell Count” value [6] was 141. The “Population Apoptotic (%)” value [7] was 60%, the “Population Fragmented Nuclei (%)” value [7] was 18% and the “Population Healthy Nuclei (%)” value [7] was 62%. The “Population Hoechst High Intensity Objects (%)” value [7] was 5%, the “Population Membrane Permeable-Phenotype (%)” value [7] was 2% and the “Population Mitochondria Different-Phenotype (%)” value [7] was 7%. The “Population Mitotic Cells (%)” value [7] was 39%, the “Population Normal (%)” value [7] was 94% and the “Population Pyknosed Nuclei (%)” value [7] was 18%. For the same compound, the “Population Tubulin-Different-Phenotype (%)” value [7] was 35%, the “Total Cell Count” value [7] was 131 and the “Population Apoptotic (%)” value [8] was 38%. The “Population Fragmented Nuclei (%)” value [8] was 40%, the “Population Healthy Nuclei (%)” value [8] was 42% and the “Population Hoechst High Intensity Objects (%)” value [8] was 10%. The “Population Membrane Permeable-Phenotype (%)” value [8] was 13%, the “Population Mitochondria Different-Phenotype (%)” value [8] was 3% and the “Population Mitotic Cells (%)” value [8] was 61%. The “Population Normal (%)” value [8] was 89%, the “Population Pyknosed Nuclei (%)” value [8] was 17% and the “Population Tubulin-Different-Phenotype (%)” value [8] was 51%. For the same compound, the “Total Cell Count” value [8] was 138, the “Population Apoptotic (%)” value [9] was 53% and the “Population Fragmented Nuclei (%)” value [9] was 34%. For the same compound, the “Population Healthy Nuclei (%)” value [9] was 57%, the “Population Hoechst High Intensity Objects (%)” value [9] was 11% and the “Population Membrane Permeable-Phenotype (%)” value [9] was 0%. For the same compound, the “Population Mitochondria Different-Phenotype (%)” value [9] was 4%, the “Population Mitotic Cells (%)” value [9] was 46% and the “Population Normal (%)” value [9] was 88%. For the same compound, the “Population Pyknosed Nuclei (%)” value [9] was 7%, the “Population Tubulin-Different-Phenotype (%)” value [9] was 29% and the “Total Cell Count” value [9] was 184. For the same compound, the “Population Fragmented Nuclei (%)” value [10] was 30%, the “Population Healthy Nuclei (%)” value [10] was 50% and the “Population Hoechst High Intensity Objects (%)” value [10] was 3%. For the same compound, the “Population Membrane Permeable-Phenotype (%)” value [10] was 4%, the “Population Normal (%)” value [10] was 96% and the “Population Pyknosed Nuclei (%)” value [10] was 19%. The “Population Tubulin-Different-Phenotype (%)” value [10] was 53%, the “Total Cell Count” value [10] was 147 and the “Population Apoptotic (%)” value [11] was 73%. The “Population Fragmented Nuclei (%)” value [11] was 20%, the “Population Healthy Nuclei (%)” value [11] was 60% and the “Population Hoechst High Intensity Objects (%)” value [11] was 4%. The “Population Membrane Permeable-Phenotype (%)” value [11] was 1%, the “Population Mitochondria Different-Phenotype (%)” value [11] was 8% and the “Population Mitotic Cells (%)” value [11] was 26%. The “Population Normal (%)” value [11] was 95%, the “Population Pyknosed Nuclei (%)” value [11] was 18% and the “Population Tubulin-Different-Phenotype (%)” value [11] was 46%. The “Total Cell Count” value [11] was 130, the “Population Apoptotic (%)” value [12] was 60% and the “Population Fragmented Nuclei (%)” value [12] was 45%. The “Population Healthy Nuclei (%)” value [12] was 45%, the “Population Hoechst High Intensity Objects (%)” value [12] was 13% and the “Population Membrane Permeable-Phenotype (%)” value [12] was 10%. The “Population Mitochondria Different-Phenotype (%)” value [12] was 6%, the “Population Mitotic Cells (%)” value [12] was 40% and the “Population Normal (%)” value [12] was 86%. For the same compound, the “Population Pyknosed Nuclei (%)” value [12] was 9%, the “Population Tubulin-Different-Phenotype (%)” value [12] was 50% and the “Total Cell Count” value [12] was 122.
